The subject of one test is C6. As to the kind of experiment: Induction of pregnenolone biosynthesis in rat C6 cells assessed as increase in pregnenolone level at 40 uM after 2 hrs by ELISA relative to control. It is filed as functional. A digest of the protocol:
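Rat C6 glioma cells grown in DMEM with 10% FBS, 2 mM L-glutamine, penicillin/streptomycin, seeded ~10 000 cells/well. Exposed to compound at 40 µM for 2 h at 37 °C, with DMSO/ethanol ≤0.5% (v/v) kept constant. Pregnenolone secreted into the medium measured by competitive ELISA; mean ± SEM of at least three determinations.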
(ELISA stands for enzyme-linked immunosorbent assay.)

For a further test, the target named is Translocator protein (Rattus norvegicus, UniProt P16257). Briefly: Displacement of [3H]PK11195 from translocator protein in rat kidney mitochondrial membrane. It is filed as cell membranes. A general note: In a radioligand displacement assay an active substance lowers the binding of a labelled ligand.
Chain of Translocator protein (P16257 whole entry, looked up): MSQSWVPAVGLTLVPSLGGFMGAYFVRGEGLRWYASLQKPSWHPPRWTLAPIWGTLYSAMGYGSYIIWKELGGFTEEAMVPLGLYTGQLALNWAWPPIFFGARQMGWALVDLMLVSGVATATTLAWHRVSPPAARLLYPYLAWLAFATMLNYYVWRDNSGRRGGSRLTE

Structures are written as SMILES.

`CCCN(CCC)C(=O)C(=O)c1c(-c2ccc(Cl)cc2)[nH]c2ccccc12`: the Activity with C6 is 40%.

`CCCCCCN(CCCCCC)C(=O)C(=O)c1c(-c2ccccc2)[nH]c2ccccc12`: the Activity with C6 is 30%.

Consider `CCCCN(CCCC)C(=O)C(=O)c1c(-c2ccccc2)[nH]c2ccccc12`, for which the Activity in the test on C6 amounted to 23%.

Broadly, the Ki is a dissociation constant, usually derived from enzyme kinetics or from competition with a known ligand. The low end stands for higher affinity, the high end for lower affinity. `CCN(Cc1ccccc1)C(=O)C(=O)c1c(-c2ccc(Cl)cc2)[nH]c2ccccc12` yielded a Ki at Translocator protein of 1.3 nM. For the same molecule, the Activity in the test on C6 was 136%.

For `CCCCCCN(CCCCCC)C(=O)C(=O)c1c(-c2ccccc2)[nH]c2c(C)cccc12`, the affinity on Translocator protein corresponds to a Ki of 1.9 nM. Further, the Activity with C6 came out at 63%.

The molecule `CCN(Cc1ccccc1)C(=O)C(=O)c1c(-c2ccccc2)[nH]c2ccccc12` registered a Ki at Translocator protein of 11 nM. Also, the Activity with C6 was 20%.

Regarding `CCCCN(C)C(=O)C(=O)c1c(-c2ccccc2)[nH]c2ccc(Cl)cc12`, the affinity on Translocator protein corresponds to a Ki of 3.9 nM. In addition, the Activity in the test on C6 worked out at 70%.

Molecule `CCCCCN(C)C(=O)C(=O)c1c(-c2ccccc2)[nH]c2ccc(Cl)cc12` had a Ki on Translocator protein of 3.6 nM. Besides, the Activity with C6 came to 76%.

For `CCCN(CCC)C(=O)C(=O)c1c(-c2ccccc2)[nH]c2c(Cl)cccc12`, the Ki on Translocator protein worked out at 14 nM. The Activity with C6 came to 0%.

The molecule `CCCCN(CC)C(=O)C(=O)c1c(-c2ccccc2)[nH]c2ccc(Cl)cc12` returned a Ki at Translocator protein of 1.8 nM. Moreover, the Activity in the test on C6 is on record as 72%.

In the case of `CCCCN(C)C(=O)C(=O)c1c(-c2ccc(Cl)cc2)[nH]c2ccc(Cl)cc12`, on Translocator protein, the affinity, expressed as Ki, was 0.15 nM. Also, the Activity in the test with C6 was 67%.

For the molecule `CCCCCCN(CCCCCC)C(=O)C(=O)c1c(-c2ccccc2)[nH]c2c(Cl)cccc12`, at Translocator protein, the Ki was determined as 2.4 nM. For the same molecule, the Activity in the test with C6 worked out at 0%.

As for `CCCCN(CCCC)C(=O)C(=O)c1c(-c2ccccc2)[nH]c2c(C)cccc12`, at Translocator protein, the Ki turned out to be 6 nM. In the test on C6, the Activity is on record as 71%.

On to `CCN(Cc1ccccc1)C(=O)C(=O)c1c(-c2ccccc2)[nH]c2ccc(F)cc12`, for which, at Translocator protein, the affinity, expressed as Ki, was 1.33 nM.

Turning to `CCN(Cc1ccccc1)C(=O)C(=O)c1c(-c2ccc(F)cc2)[nH]c2ccc(Cl)cc12`, affinity on Translocator protein was put at a Ki of 4.01 nM. In addition, in the test with C6, the Activity is reported as 0%.

In turn, `CCN(Cc1ccccc1)C(=O)C(=O)c1c(-c2ccccc2)[nH]c2c(Cl)cccc12` came in with an inhibitory constant (Ki) at Translocator protein of 5 nM. Also, in the test with C6, the Activity is listed as 0%.

With `CCCN(CCC)C(=O)C(=O)c1c(-c2ccc(F)cc2)[nH]c2ccc(Cl)cc12`, at Translocator protein, the affinity corresponds to a Ki of 2.83 nM. Moreover, the Activity in the test with C6 came out at 42%.

At Translocator protein, `CCCCN(CCCC)C(=O)C(=O)c1c(-c2ccc(F)cc2)[nH]c2ccc(Cl)cc12` had a Ki of 3.05 nM. Moreover, the Activity with C6 is 37%.

On to `CCN(Cc1ccccc1)C(=O)C(=O)c1c(-c2ccc(Cl)cc2)[nH]c2ccc(Cl)cc12`, for which the Activity with C6 was found to be 171%.

In the case of `CCN(Cc1ccccc1)C(=O)C(=O)c1c(-c2ccc(C)cc2)[nH]c2ccccc12`, the affinity on Translocator protein corresponds to a Ki of 2.64 nM. Further, in the test on C6, the Activity worked out at 86%.

On Translocator protein, `CCN(Cc1ccccc1)C(=O)C(=O)c1c(-c2ccccc2)[nH]c2c(C)cccc12` gave a Ki of 2.3 nM. In addition, the Activity in the test on C6 worked out at 0%.

Turning to `CCN(Cc1ccccc1)C(=O)C(=O)c1c(-c2ccccc2)[nH]c2ccc(Cl)cc12`, affinity at Translocator protein was put at a Ki of 4.6 nM. In the test with C6, the Activity was determined as 85%.

Molecule `CCCCN(C)C(=O)C(=O)c1c(-c2ccc(Cl)cc2)[nH]c2ccccc12` yielded a Ki at Translocator protein of 11 nM.

As for `CCCCN(CC)C(=O)C(=O)c1c(-c2ccc(Cl)cc2)[nH]c2ccccc12`, affinity at Translocator protein was put at a Ki of 3.6 nM. Besides, in the test with C6, the Activity is on record as 32%.

The molecule `CCN(C)C(=O)C(=O)c1c(-c2ccc(Cl)cc2)[nH]c2ccc(Cl)cc12` showed a Ki at Translocator protein of 9.54 nM. Further, the Activity with C6 stood at 0%.

On Translocator protein, `CCCCN(C)C(=O)C(=O)c1c(-c2ccccc2)[nH]c2ccccc12` registered an inhibition constant Ki of 53.3 nM. The Activity in the test with C6 stood at 32%.

In turn, `CCN(Cc1ccccc1)C(=O)C(=O)c1c(-c2ccc(C(F)(F)F)cc2)[nH]c2ccccc12` came in with a Ki at Translocator protein of 1 nM. In other words, the single-digit nanomolar range.

Molecule `CCCCN(CCCC)C(=O)C(=O)c1c(-c2ccccc2)[nH]c2c(Cl)cccc12` displayed a Ki at Translocator protein of 3.4 nM. Moreover, in the test on C6, the Activity is given as 0%.

At Translocator protein, `CCN(Cc1ccccc1)C(=O)C(=O)c1c(-c2ccc(F)cc2)[nH]c2ccccc12` registered a Ki of 1.68 nM. The Activity with C6 is given as 96%.

`CCN(Cc1ccccc1)C(=O)C(=O)c1c(-c2ccccc2)[nH]c2ccc([N+](=O)[O-])cc12` displayed a Ki on Translocator protein of 18.3 nM. Also, the Activity with C6 came to 0%.

With `CCCN(CCC)C(=O)C(=O)c1c(-c2ccccc2)[nH]c2ccc(F)cc12`, at Translocator protein, the Ki was 2.67 nM. Further, in the test with C6, the Activity was 66%.

Turning to `CCCCN(CCCC)C(=O)C(=O)c1c(-c2ccc(C(F)(F)F)cc2)[nH]c2ccccc12`, on Translocator protein, the Ki is 1.16 nM. In addition, the Activity in the test with C6 was 60%.

The molecule `CCCCCCN(CCCCCC)C(=O)C(=O)c1c(-c2ccc(C(F)(F)F)cc2)[nH]c2ccccc12` registered a Ki at Translocator protein of 1 nM. Moreover, the Activity in the test with C6 worked out at 85%.

`CCCCN(CCCC)C(=O)C(=O)c1c(-c2ccc(F)cc2)[nH]c2ccc(F)cc12` yielded a Ki at Translocator protein of 4.36 nM. Moreover, the Activity in the test with C6 was found to be 91%.

For `CCCCCCN(CCCCCC)C(=O)C(=O)c1c(-c2ccc([N+](=O)[O-])cc2)[nH]c2ccccc12`, at Translocator protein, the Ki was found to be 0.23 nM. Moreover, in the test with C6, the Activity came to 88%.

For the molecule `CCCCCCN(CCCCCC)C(=O)C(=O)c1c(-c2ccc(F)cc2)[nH]c2ccc(F)cc12`, affinity at Translocator protein was put at a Ki of 0.95 nM. In the test on C6, the Activity is 40%.

`CCCCN(CCCC)C(=O)C(=O)c1c(-c2ccc([N+](=O)[O-])cc2)[nH]c2ccccc12` registered a Ki on Translocator protein of 0.27 nM. In the test with C6, the Activity is on record as 64%.

Regarding `CCCCCCN(CCCCCC)C(=O)C(=O)c1c(-c2ccccc2)[nH]c2ccc(F)cc12`, the Ki at Translocator protein was 0.37 nM. For the same molecule, in the test with C6, the Activity was determined as 36%.

The molecule `CCCN(CCC)C(=O)C(=O)c1c(-c2ccccc2)[nH]c2ccc(OC)cc12` gave a Ki at Translocator protein of 328 nM. Also, the Activity in the test on C6 was found to be 45%.

For the molecule `CCCN(CCC)C(=O)C(=O)c1c(-c2ccccc2)[nH]c2ccc([N+](=O)[O-])cc12`, on Translocator protein, the Ki was found to be 20.2 nM. In the test with C6, the Activity stood at 91%.

Regarding `CCCCN(CCCC)C(=O)C(=O)c1c(-c2ccccc2)[nH]c2ccc(OC)cc12`, the affinity on Translocator protein corresponds to a Ki of 65.2 nM. Moreover, in the test with C6, the Activity stood at 36%.

In the case of `CCCCCCN(CCCCCC)C(=O)C(=O)c1c(-c2ccccc2)[nH]c2ccc(OC)cc12`, at Translocator protein, the affinity, expressed as Ki, was 35.5 nM. The Activity with C6 came to 87%.

On Translocator protein, `CCN(Cc1ccccc1)C(=O)C(=O)c1c(-c2ccccc2)[nH]c2ccc(OC)cc12` came in with a Ki of 69.5 nM.

At Translocator protein, `CCCCCN(C)C(=O)C(=O)c1c(-c2ccc(Cl)cc2)[nH]c2ccccc12` displayed a Ki of 3.4 nM. In the test with C6, the Activity stood at 65%.

`CCCN(CCC)C(=O)C(=O)c1c(-c2ccccc2)[nH]c2c(C)cccc12`: the affinity on Translocator protein, expressed as Ki, was 25 nM. The Activity in the test with C6 was found to be 129%.

Turning to `CCN(C)C(=O)C(=O)c1c(-c2ccccc2)[nH]c2ccccc12`, the Ki on Translocator protein turned out to be 940 nM. That is a sub-micromolar value.

`CCN(Cc1ccccc1)C(=O)C(=O)c1c(-c2ccc(F)cc2)[nH]c2ccc(F)cc12` came in with a Ki at Translocator protein of 1.67 nM. Against the preceding molecule, the Ki is about 560-fold lower.

In turn, `CCCCN(CC)C(=O)C(=O)c1c(-c2ccc(Cl)cc2)[nH]c2ccc(Cl)cc12` displayed a Ki at Translocator protein of 0.36 nM. In the test on C6, the Activity was found to be 11%.

`CCCCCN(C)C(=O)C(=O)c1c(-c2ccccc2)[nH]c2ccccc12` came in with a Ki at Translocator protein of 12.1 nM. In addition, the Activity in the test on C6 was 36%.

Take `CCN(Cc1ccccc1)C(=O)C(=O)c1c(-c2ccc([N+](=O)[O-])cc2)[nH]c2ccccc12`: the Ki at Translocator protein stood at 0.55 nM. For the same molecule, the Activity in the test with C6 worked out at 103%.

Molecule `CCCCCN(C)C(=O)C(=O)c1c(-c2ccc(Cl)cc2)[nH]c2ccc(Cl)cc12` yielded an inhibition constant Ki on Translocator protein of 0.18 nM. In the test with C6, the Activity came to 31%.

As for `CCCN(CCC)C(=O)C(=O)c1c(-c2ccc(F)cc2)[nH]c2ccc(F)cc12`, affinity on Translocator protein was put at a Ki of 6.73 nM. Moreover, the Activity with C6 stood at 17%.

`CCCCCCN(CCCCCC)C(=O)C(=O)c1c(-c2ccccc2)[nH]c2ccc([N+](=O)[O-])cc12`: on Translocator protein, the Ki turned out to be 30.3 nM. The Activity in the test on C6 came out at 115%.

Molecule `CCCCN(CCCC)C(=O)C(=O)c1c(-c2ccccc2)[nH]c2ccc([N+](=O)[O-])cc12` gave a Ki at Translocator protein of 21.6 nM. Further, the Activity in the test with C6 amounted to 102%.

Consider `CCCCN(CCCC)C(=O)C(=O)c1c(-c2ccccc2)[nH]c2ccc(F)cc12`, for which the Ki on Translocator protein was found to be 4 nM. Further, the Activity with C6 worked out at 88%.

In the case of `CCCN(CCC)C(=O)C(=O)c1c(-c2ccc([N+](=O)[O-])cc2)[nH]c2ccccc12`, the Ki on Translocator protein came out at 0.95 nM. Also, in the test on C6, the Activity was found to be 70%.

Molecule `CCCN(CCC)C(=O)C(=O)c1c(-c2ccc(C(F)(F)F)cc2)[nH]c2ccccc12` showed a Ki at Translocator protein of 1.69 nM. Besides, the Activity in the test with C6 was found to be 66%.

`CCCCN(CC)C(=O)C(=O)c1c(-c2ccccc2)[nH]c2ccccc12` displayed a Ki on Translocator protein of 12.6 nM. For the same molecule, the Activity in the test on C6 was 43%.

As for `CCCN(CCC)C(=O)C(=O)c1c(-c2ccccc2)[nH]c2ccc(Cl)cc12`, the Activity in the test with C6 came to 10%.

For the molecule `CCCN(CCC)C(=O)C(=O)c1c(-c2ccc(Cl)cc2)[nH]c2ccc(Cl)cc12`, in the test with C6, the Activity was determined as 49%.

Consider `CCCN(CCC)C(=O)C(=O)c1c(-c2ccccc2)[nH]c2ccccc12`, for which the Activity in the test with C6 was determined as 8%.

With `CCC(C)N(C)C(=O)c1cc2ccccc2c(-c2ccccc2Cl)n1` (stereo unspecified) [PK-11195], in the test on C6, the Activity was 48%.

On to `CN1C(=O)CN=C(c2ccc(Cl)cc2)c2cc(Cl)ccc21` [RO-54864], for which the Activity in the test with C6 was determined as 41%.
